# Results as given in ChEMBL document CHEMBL5321232, “Synthesis and biological evaluation of dual MDM2/XIAP inhibitors based on the tetrahydroquinoline scaffold” (Eur J Med Chem, 2023).
# Calls of active or inactive are those of the source. No cut-off for these calls is given here.
# Columns and labels:
# [1] = Antiproliferative activity against human EU-1 cells assessed as inhibition of cell growth incubated for 44 hrs by WST assay; assay type: functional, cell-based; conditions: EU-1, 44 h
# Summary of the method: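 Pediatric ALL-derived EU-1 cells grown in RPMI 1640 with 10% FBS, 2 mmol/L L-glutamine and penicillin/streptomycin at 37 °C, 5% CO2. Compounds given at graded concentrations for 44 h. WST (25 μg/well) then added for a further 4 h. OD read at 450 nm against a 620 nm reference, with cell-free wells for background.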
# MDA-MB-231 = assay: Antiproliferative activity against human MDA-MB-231 cells assessed as inhibition of cell growth incubated for 72 hrs by MTS assay; assay type: functional, cell-based; conditions: MDA-MB-231, 72 h
# Summary of the method: (§1)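 Cells seeded at 3,000–8,000 per well according to growth rate and incubated overnight. They were then exposed to compounds over 3 nM–100 μM for 72 h, four replicates per concentration. MTS added, 1.5 h in the dark at 37 °C, absorbance read at 490 nm. IC50 normalized to untreated cells and fitted by nonlinear regression.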
# CWR22R [2] = assay: Antiproliferative activity against human 22Rv1 cells assessed as inhibition of cell growth incubated for 72 hrs by MTS assay; assay type: functional, cell-based; conditions: 22Rv1, 72 h; summary of the method: as §1
# A-375 [3] = assay: Inhibition of colony formation in human A-375 cells assessed as reduction in number of clonogenic cells at 1 to 10 uM incubated for 10 days and subsequent media replacement with compound for every 3 days by crystal violet staining based microscopic analysis; assay type: functional, cell-based; conditions: dose 1-10 µM, time 10.0 day
# Summary of the method: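 A375 cells in log phase were seeded at 250 per well and incubated 48 h. They were then treated with 1, 5 or 10 μM for 10 days, with medium ± compound changed every 3 days. Colonies were methanol-fixed, stained with 0.5% crystal violet and counted by microscopy. Colony area expressed versus vehicle (100%) as mean ± SEM of three biological replicates.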
# CWR22R [4] = assay: Inhibition of colony formation in human 22Rv1 cells assessed as reduction in number of clonogenic cells incubated for 14 days and subsequent media replacement with compound for every 3 days by crystal violet staining based microscopic analysis; assay type: functional, cell-based; conditions: dose 1-10 µM, time 14.0 day
# Summary of the method: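 22Rv1 cells in log phase were seeded at 2,000 per well and incubated 72 h. They were then treated with 1, 5 or 10 μM for 14 days, with medium ± compound renewed every 3 days. Colonies were fixed in cold methanol, stained with 0.5% crystal violet and counted microscopically. Run in triplicate; area expressed relative to vehicle (100%) as mean ± SEM of three biological replicates.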
# EU-1 [5] = assay: Downregulation of MDM2 expression in human EU-1 cells upto 1 uM by Western blot analysis; assay type: functional, cell-based; conditions: time 8.0 hrs, TDE = time-dependent effect
# Summary of the method: (§2)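 EU-1 cells were treated at the doses and times indicated; for caspase-3, caspase-9 and PARP, 1 μM over a time course. Cells were lysed for 30 min in NaCl/Tris pH 8.0/EDTA/NP-40 buffer with protease inhibitors. Equal protein was run on SDS-PAGE and transferred to nitrocellulose. Membranes were blocked in milk, incubated with primary antibodies for 3 h at room temperature and HRP secondary for 1 h, then developed by ECL.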
# EU-1 [6] = assay: Downregulation of MDM2 expression in human EU-1 cells incubated for 8 hrs by Western blot analysis; assay type: functional, cell-based; conditions: dose <= 1.0 µM; summary of the method: as §2
# [7] = target: E3 ubiquitin-protein ligase Mdm2 (Homo sapiens) (UniProt Q00987); assay: Inhibition of MDM2 in human EU-1 cells assessed as increase in p53 expression upto 1 uM incubated at 8 hrs by Western blot analysis; assay type: cell-based; summary of the method: as §2
# [8] = target: E3 ubiquitin-protein ligase Mdm2 (Homo sapiens) (UniProt Q00987); assay: Inhibition of MDM2 in human EU-1 cells assessed as increase in p21 expression upto 1 uM incubated at 8 hrs by Western blot analysis; assay type: cell-based; summary of the method: as §2
# [9] = target: E3 ubiquitin-protein ligase Mdm2 (Homo sapiens) (UniProt Q00987); assay: Inhibition of MDM2 in human EU-1 cells assessed as increase in PUMA expression upto 1 uM incubated at 8 hrs by Western blot analysis; assay type: cell-based; summary of the method: as §2
# [10] = target: E3 ubiquitin-protein ligase XIAP (Homo sapiens) (UniProt P98170); assay: Inhibition of XIAP in human EU-1 cells assessed as increase in caspase3 at 1 uM incubated upto 24 hrs by Western blot analysis; assay type: cell-based; summary of the method: as §2
# [11] = target: E3 ubiquitin-protein ligase XIAP (Homo sapiens) (UniProt P98170); assay: Inhibition of XIAP in human EU-1 cells assessed as increase in caspase-9 at 1 uM incubated upto 24 hrs by Western blot analysis; assay type: cell-based; summary of the method: as §2
# [12] = target: E3 ubiquitin-protein ligase XIAP (Homo sapiens) (UniProt P98170); assay: Inhibition of XIAP in human EU-1 cells assessed as increase in PARP at 1 uM incubated upto 24 hrs by Western blot analysis; assay type: cell-based; summary of the method: as §2
# [13] = target: E3 ubiquitin-protein ligase Mdm2 (Homo sapiens) (UniProt Q00987); assay: Inhibition of MDM2 in human 22Rv1 cells assessed as increase in p53 expression upto 10 uM incubated at 24 hrs by Western blot analysis; assay type: cell-based
# Summary of the method: (§3)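 22Rv1 or A375 cells grown to 80% confluence were exposed for 24 h to 1, 5 or 10 μM compound in DMEM. AMG-232 control ran at 100 nM–1 μM. Cells were lysed in RIPA with protease/phosphatase inhibitors, and 30 μg protein was run on SDS-PAGE/PVDF. Membranes were blocked in 5% milk and probed overnight at 4 °C for p53, c-PARP, MDM2 and GAPDH. Bands detected by HRP/ECL.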
# [14] = target: E3 ubiquitin-protein ligase Mdm2 (Homo sapiens) (UniProt Q00987); assay: Inhibition of MDM2 in human A-375 cells assessed as increase in p53 expression upto 10 uM incubated at 24 hrs by Western blot analysis; assay type: cell-based
# Summary of the method: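 22Rv1 or A375 cells grown to 80% confluence were exposed for 24 h to 1, 5 or 10 μM compound in DMEM. Cells were lysed in RIPA with protease/phosphatase inhibitors, and 30 μg protein was run on SDS-PAGE/PVDF. Membranes were blocked in 5% milk and probed overnight at 4 °C for p53, c-PARP, MDM2 and GAPDH. Bands detected by HRP/ECL.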
# [15] = target: E3 ubiquitin-protein ligase Mdm2 (Homo sapiens) (UniProt Q00987); assay: Inhibition of MDM2 in human 22Rv1 cells assessed as increase in PARP expression upto 10 uM incubated at 24 hrs by Western blot analysis; assay type: cell-based; summary of the method: as §3
# [16] = target: E3 ubiquitin-protein ligase Mdm2 (Homo sapiens) (UniProt Q00987); assay: Inhibition of MDM2 in human A-375 cells assessed as increase in PARP expression upto 10 uM incubated at 24 hrs by Western blot analysis; assay type: cell-based; summary of the method: as §3
# CWR22R [17] = assay: Antitumor activity against human 22Rv1 cells xenografted in NOD SCID mouse assessed as inhibition of tumor growth at 60 mg/kg, ip administered for 10 days and measured every 3 days; assay type: functional, organism-based; conditions: time 10.0 day
# Summary of the method: (§4)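 Male humanized NSG mice, 8–9 weeks old, were injected s.c. in the right dorsal flank with 2 million 22Rv1 cells in medium/Matrigel 1:1. After ~14 days (mean tumor ~100 mm3), mice were randomized, n=5/group. Dosing was 60 mg/kg i.p. daily for 10 days in 5% DMSO/65% PEG400/30% saline, or vehicle alone. Caliper volume (a×b2×0.5) and body weight were recorded every 3 days.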
# CWR22R [18] = assay: Antitumor activity against human 22Rv1 cells xenografted in NOD SCID mouse at 60 mg/kg, ip administered for 10 days and measured every 3 days; assay type: functional, organism-based; conditions: time 10.0 day; summary of the method: as §4
# [19] = Toxicity in NOD SCID mouse assessed as body weight loss at 60 mg/kg, ip administered for 10 days and measured every 3 days; assay type: organism-based; conditions: in vivo, 240 h, time 10 day; summary of the method: as §4
# CWR22R [20] = assay: Antitumor activity against human 22Rv1 cells xenografted in NOD SCID mouse assessed as decrease in MDM2 expression at 60 mg/kg, ip administered for 10 days by immunostaining analysis; assay type: functional, organism-based; conditions: time 10.0 day
# Summary of the method: (§5)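 Tumors came from 22Rv1 xenografts in male NSG mice dosed i.p. daily for 10 days. Cryosections (10 μm) were fixed in 4% PFA and permeabilized with 0.25% Triton X-100, then blocked with 10% goat serum. Primary antibodies (1:200) against MDM2, cleaved caspase-3, cleaved PARP or CD31 were applied overnight at 4 °C, followed by fluorescent secondaries (1:1,000, 2 h) and a DAPI counterstain. Fluorescence intensity quantified as mean ± SEM.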
# CWR22R [21] = assay: Antitumor activity against human 22Rv1 cells xenografted in NOD SCID mouse assessed as increase in cleaved caspase3 expression at 60 mg/kg, ip administered for 10 days by immunostaining analysis; assay type: functional, organism-based; conditions: time 10.0 day; summary of the method: as §5
# CWR22R [22] = assay: Antitumor activity against human 22Rv1 cells xenografted in NOD SCID mouse assessed as increase in cleaved PARP expression at 60 mg/kg, ip administered for 10 days by immunostaining analysis; assay type: functional, organism-based; conditions: time 10.0 day; summary of the method: as §5
# CWR22R [23] = assay: Antitumor activity against human 22Rv1 cells xenografted in NOD SCID mouse assessed as disruption of tumor vasculature at 60 mg/kg, ip administered for 10 days by immunostaining analysis; assay type: functional, organism-based; conditions: time 10.0 day; summary of the method: as §5
# A-375 [24] = assay: Antiproliferative activity against human A-375 cells assessed as inhibition of cell growth incubated for 72 hrs by MTS assay; conditions: A-375, 72 h
# E3 ubiquitin-protein ligase Mdm2 (Homo sapiens), sequence (Q00987 whole entry, looked up): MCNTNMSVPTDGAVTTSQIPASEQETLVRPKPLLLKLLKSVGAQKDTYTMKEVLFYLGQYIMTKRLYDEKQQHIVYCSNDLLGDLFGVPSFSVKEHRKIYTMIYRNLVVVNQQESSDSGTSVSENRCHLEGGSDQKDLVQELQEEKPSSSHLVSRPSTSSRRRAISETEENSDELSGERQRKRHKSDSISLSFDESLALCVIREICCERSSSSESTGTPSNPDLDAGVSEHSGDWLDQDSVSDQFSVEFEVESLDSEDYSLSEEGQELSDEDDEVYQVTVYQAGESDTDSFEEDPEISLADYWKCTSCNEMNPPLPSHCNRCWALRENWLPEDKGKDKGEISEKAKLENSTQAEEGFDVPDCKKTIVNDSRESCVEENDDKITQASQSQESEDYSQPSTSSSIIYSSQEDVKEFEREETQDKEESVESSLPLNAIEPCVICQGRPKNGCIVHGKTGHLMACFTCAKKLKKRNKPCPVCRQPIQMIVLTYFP
# E3 ubiquitin-protein ligase XIAP (Homo sapiens), sequence (P98170 whole entry): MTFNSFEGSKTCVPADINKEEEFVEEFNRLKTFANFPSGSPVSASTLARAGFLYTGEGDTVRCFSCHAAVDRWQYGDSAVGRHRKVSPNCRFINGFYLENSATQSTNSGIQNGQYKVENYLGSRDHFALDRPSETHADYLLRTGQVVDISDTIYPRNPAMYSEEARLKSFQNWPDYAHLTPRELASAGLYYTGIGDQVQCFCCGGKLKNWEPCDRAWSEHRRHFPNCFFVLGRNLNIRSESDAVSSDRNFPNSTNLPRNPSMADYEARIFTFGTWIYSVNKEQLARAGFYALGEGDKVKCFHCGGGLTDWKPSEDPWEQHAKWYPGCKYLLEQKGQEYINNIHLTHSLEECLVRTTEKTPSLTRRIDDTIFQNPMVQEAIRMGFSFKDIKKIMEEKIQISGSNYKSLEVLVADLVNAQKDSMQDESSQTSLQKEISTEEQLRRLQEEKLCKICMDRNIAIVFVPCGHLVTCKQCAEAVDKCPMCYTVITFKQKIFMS
structure (smiles),measurement,setting,value
CC(=O)c1cccc(NS(=O)(=O)c2ccc3c(c2)C2OCCC2C(c2ccc(C(=O)C(C)C)cc2)N3)c1 (stereo not given),IC50,[1],200 nM
same,IC50,MDA-MB-231,1500 nM
same,IC50,CWR22R [2],5300 nM
same,inhibition,A-375 [3],Active
same,inhibition,CWR22R [4],Dose-Dependent Effect
same,Activity,EU-1 [5],Tde
same,Activity,EU-1 [6],Dose-Dependent Effect
same,inhibition,[7],Active
same,inhibition,[8],Active
same,inhibition,[9],Active
same,inhibition,[10],Active
same,inhibition,[11],Active
same,inhibition,[12],Active
same,inhibition,[13],Active
same,inhibition,[14],Active
same,inhibition,[15],Active
same,inhibition,[16],Active
same,Activity,CWR22R [17],Active
same,Activity,CWR22R [18],Active
same,Activity,[19],Non-Toxic
same,Activity,CWR22R [20],Active
same,Activity,CWR22R [21],Active
same,Activity,CWR22R [22],Active
same,Activity,CWR22R [23],Active
same,IC50,A-375 [24],1000 nM
